Test results published in ChEMBL document CHEMBL3739337, “Alkaloids with Different Carbon Units from Myrioneuron faberi” (J Nat Prod, 2015).

Experiments:
[1] = Cytotoxicity against human Huh7.5 cells; format: cell-based, Huh-7
Procedure, shortened: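 Huh7.5 human liver cells grown in DMEM with 10% inactivated fetal bovine serum and 1% penicillin–streptomycin at 37 °C, 5% CO2.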

Hepatitis C virus = assay: Antiviral activity against chimeric HCV FL-J6/JFH/JC1 infected in human Huh7.5 cells assessed as reduction of intracellular viral RNA level after 72 hrs by RT-PCR assay; format: functional, organism-based, Hepacivirus hominis; settings: FL-J6/JFH/JC1, Huh-7, 72 h
Procedure, shortened: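 Huh7.5 cells in DMEM with 10% inactivated FBS at 37 °C, 5% CO2, seeded at 3 × 10^4 cells/cm2. After 24 h they were infected (about 45 IU per cell) and given compound or solvent control at the same time. At 72 h, intracellular HCV RNA was measured against GAPDH by one-step RT-PCR (2ΔΔCT). EC50 was derived by the Reed and Muench method.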

[2] = Therapeutic index, ratio of CC50 for human Huh7.5 cells to EC50 for chimeric HCV FL-J6/JFH/JC1 infected in human Huh7.5 cells; format: cell-based, Huh-7; settings: read-out: Ratio CC50/EC50

| Compound | CC50 [1] [µM] | EC50 (Hepatitis C virus) [µM] | selectivity ratio [2] |
| --- | --- | --- | --- |
| COC[C@@H]1CCCN2C[C@@H]3CCC[C@H]4CC(C=O)=CN([C@H]43)[C@@H]12 | > 100 | 0.92 | > 109 |
| O=C1CC[C@@H]2CCC[C@H]3CN4CCC[C@H](C[C@H]5CCCN6C[C@@H]7CCC[C@H]8CCC(=O)N([C@H]87)[C@H]56)[C@H]4N1[C@H]23 | > 100 | 10.5 | > 9.5 |
| CCC[C@H](NC(=O)[C@@H]1[C@H]2CCC[C@H]2CN1C(=O)[C@@H](NC(=O)[C@@H](NC(=O)c1cnccn1)C1CCCCC1)C(C)(C)C)C(=O)C(=O)NC1CC1 [TELAPREVIR] | 47.8 | 0.129 | 371 |
| C1C[C@H]2CCCN3[C@H]2[C@@H](C1)CN1CCCC[C@@H]13 | 95.9 | 7.35 | 13 |
| O=C1CC[C@@H]2CCC[C@H]3CN4CCCC[C@H]4N1[C@H]23 | > 100 | 30.6 | > 3.3 |
| O=CC1=CN2[C@@H]3[C@@H](CCC[C@H]3CN3CCCC[C@@H]32)C1 | > 100 | 3.27 | > 30.6 |
